Consider six compounds from article PMC5836847 (Clinical Pharmacology and Therapeutics, 2017).

The conditions of data set [1]: cited from earlier work.
Data set [2] is described as follows: Plasma pharmacokinetics of sacubitril/valsartan analytes at steady state. The data set is classed as in vivo, human. The conditions noted are these: for AUCtau,ss, Intrasubject CV / Cmax,ss, Intrasubject CV: fixed effect model; for AUC / Cmax: male, human, oral, Mean ± SD; for AUC / Cmax / Tmax (time of peak concentrations): plasma; for AUC: AUCtau,ss, Sacubitril/valsartan alone (400 mg q.d., steady state, Day 7); for Cmax: Cmax,ss; for Tmax (time of peak concentrations): oral administration of sacubitril/valsartan, steady state. In short, it runs like this:
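Male hypertensive patients took oral sacubitril/valsartan 400 mg q.d. on Days 3–7, with predose samples on Days 3–6. Plasma sacubitril, sacubitrilat and valsartan were profiled at steady state on Day 7 and on Day 8 with single-dose sildenafil 50 mg. Outputs were AUCtau,ss, Cmax,ss and Tmax,ss. Log-transformed parameters went into a fixed-effect model with subject and treatment as factors; combination was test, monotherapy reference. Output was back-transformed GMR with 90% CI.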

For data set [3] the following is noted: cited from earlier work. This is another data set of the same source.
Data set [4] is described as follows: Plasma pharmacokinetics of sildenafil and N-desmethyl-sildenafil. It counts as in vivo, human. The conditions noted are these: for AUCinf, Intrasubject CV / AUClast, Intrasubject CV / Cmax, Intrasubject CV: fixed effect model, sacubitril/valsartan + sildenafil vs. sildenafil alone; for Tmax (median time to reach maximum concentration): single-dose oral administration of sildenafil; for AUC(0-t): AUClast. In short, it runs like this:
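Male hypertensive patients received single oral sildenafil 50 mg alone (Day 1), then again on Day 8 with sacubitril/valsartan 400 mg q.d. at steady state. Plasma sildenafil and N-desmethyl-sildenafil were profiled after each dose. Outputs were AUCinf, AUClast, T1/2, Cmax and Tmax. Log-transformed parameters went into a fixed-effect model with subject and treatment as factors; combination was test, sildenafil alone reference. Output was back-transformed GMR with 90% CI.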

The test system of another data set is healthy subjects. The conditions noted are these: 40 mg and 80 mg doses; cited from earlier work.
Data set [5] relates to patients with mild-to-moderate hypertension. The data set can be described thus: Safety assessments. It counts as in vivo, human. Conditions: for safety and tolerability: single-dose sildenafil 50 mg, sacubitril/valsartan 400 mg q.d., coadministration. In short, it runs like this:
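Adverse events were recorded across three sequential periods in male hypertensive patients: single oral sildenafil 50 mg (Day 1), sacubitril/valsartan 400 mg q.d. (Days 3–7), and both together (Day 8). Events were graded by intensity and by suspected relation to study drug. They were summarised by treatment and visit/time, as number and percentage of subjects by body system and treatment.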

The subject of another data set is patients with HFrEF. The conditions noted are these: cited from earlier work.
For data set [6] the following is noted: 200 mg twice daily or 400 mg q.d., healthy individuals; cited from earlier work.
The conditions of data set [7]: sacubitril/valsartan and warfarin coadministered; cited from earlier work.
[8] abbreviates: coadministration of sacubitril/valsartan and sildenafil vs. sacubitril/valsartan alone.
Where [9] appears, read: 400 mg, Sacubitril/valsartan alone (Day 7).
Where [10] appears, read: Sacubitril/valsartan + Sildenafil (Day 8).
Where [11] appears, read: plasma, Sacubitril/valsartan + Sildenafil (Day 8).
Setting [12] is: plasma, Sildenafil alone (50 mg single dose, Day 1).
The mark [13] stands for this setting: plasma, Sildenafil alone (Day 1).

As to `CCCCC(=O)N(Cc1ccc(-c2ccccc2-c2nnn[nH]2)cc1)[C@H](C(=O)O)C(C)C` [Valsartan], the “intersubject variability in pharmacokinetic parameters” value in data set [1] is reported as 44%. Moreover, in data set [2] (setting [8]), the “decrease in AUC” value was 29% and the “decrease in Cmax” value was determined as 39%. Further, in data set [2], the “AUCtau,ss, Intrasubject CV” value came out at 28%; the “Cmax,ss, Intrasubject CV” value was 32.6%; the “Tmax (time of peak concentrations)” value was 2.0 h. The area under the curve (AUC) (usually concentration integrated over time) in data set [2] (400 mg) came to 33000 ± 12400 ng·h/mL. The Cmax (as a rule, the peak of the concentration-time curve) in data set [2] (setting [9]) was 5300 ± 1750 ng/mL. In data set [2] (setting [10]), the Cmax came out at 3350 ± 1480 ng/mL.

In the case of `CCCc1nn(C)c2c(=O)[nH]c(-c3cc(S(=O)(=O)N4CCNCC4)ccc3OCC)nc12` [N‐desmethyl‐sildenafil], the “share of sildenafil's pharmacological effects accounted for” value in data set [3] was 20%. Moreover, in [3] (relative to sildenafil), the “plasma concentration relative to parent compound” value is roughly 40% and the “potency relative to parent compound” value is roughly 50%. Moreover, in data set [4] (coadministration of sildenafil and sacubitril/valsartan vs. sildenafil alone), the “decrease in Cmax” value is 14%. Further, in data set [4], the “AUCinf, Intrasubject CV” value came out at 15.9%; the “AUClast, Intrasubject CV” value stood at 16.4%; the “Cmax, Intrasubject CV” value amounted to 26.7%. Moreover, in data set [4] (setting [11]), the “AUCinf, Adjusted geometric mean” value was found to be 305 ng·h/mL; the “AUClast, Adjusted geometric mean” value was determined as 278 ng·h/mL; the “AUClast, Mean ± SD” value worked out at 305 ± 133 ng·h/mL; the “Cmax, Adjusted geometric mean” value is given as 75.9 ng/mL. Further, the “Cmax, Mean ± SD” value in [4] (setting [11]) is 84.6 ± 39.3 ng/mL. Also, in data set [4] (setting [12]), the “AUCinf, Mean ± SD” value was found to be 359 ± 157 ng·h/mL and the “Cmax, Mean ± SD” value is on record as 95.1 ± 32.5 ng/mL. Moreover, in [4] (setting [13]), the “AUCinf, Adjusted geometric mean” value was found to be 327 ng·h/mL; the “AUClast, Adjusted geometric mean” value was 297 ng·h/mL; the “AUClast, Mean ± SD” value came out at 331 ± 152 ng·h/mL; the “Cmax, Adjusted geometric mean” value is on record as 88.4 ng/mL. The “terminal half-life (T1/2)” value in data set [4] (plasma, sildenafil administered alone) is given as 5.3 ± 1.6 h. Besides, the “terminal half-life (T1/2)” value in data set [4] (plasma, sildenafil coadministered with sacubitril/valsartan) stood at 6.2 ± 1.9 h. Moreover, the “Tmax (median time to reach maximum concentration)” value in data set [4] (plasma) was 1 h.

As to `CCOC(=O)[C@H](C)C[C@@H](Cc1ccc(-c2ccccc2)cc1)NC(=O)CCC(=O)O` [Sacubitril], the “decrease in Cmax” value in data set [2] (setting [8]) is recorded as 10%. For the same compound, in [2], the “AUCtau,ss, Intrasubject CV” value was 12.2%; the “Cmax,ss, Intrasubject CV” value is on record as 45.3%; the “Tmax (time of peak concentrations)” value stood at 0.5 h. In data set [2] (400 mg), this compound had an AUC of 3400 ± 1000 ng·h/mL. The Cmax in data set [2] (setting [9]) was determined as 2470 ± 865 ng/mL. The Cmax in [2] (setting [10]) was found to be 2310 ± 1020 ng/mL.

On to `CCCc1nn(C)c2c(=O)[nH]c(-c3cc(S(=O)(=O)N4CCN(C)CC4)ccc3OCC)nc12` [Sildenafil], for which the “duration of BP-lowering effect postdosing” value in the data set on healthy subjects is given as 5 h. Besides, the “AUCinf, Intrasubject CV” value in data set [4] worked out at 23.4%. Moreover, in data set [4], the “AUClast, Intrasubject CV” value was determined as 23.4%. The “Cmax, Intrasubject CV” value in data set [4] was found to be 35.5%. The half-life – broadly, how long it takes for the measured level to halve – in [4] (male, human, plasma, oral, 50 mg) was 3.7 ± 1 h. In addition, the AUC(0-t) – broadly, the area under the concentration-time curve up to a stated or last time point – in data set [4] (male, human, plasma, oral, 50 mg, Mean ± SD, plasma, Sildenafil alone (Day 1)) is 587 ± 270 ng·h/mL; in [4] (male, human, plasma, oral, Mean ± SD, plasma, Sacubitril/valsartan + Sildenafil (Day 8)), 612 ± 297 ng·h/mL. For the same compound, the Cmax in [4] (male, human, plasma, oral, Cmax, Mean ± SD, plasma, Sacubitril/valsartan + Sildenafil (Day 8)) was 189 ± 99.6 ng/mL. Moreover, the “Tmax (median time to reach maximum concentration)” value in data set [4] (plasma) is on record as 0.5 h. The “suspected treatment-related AEs of moderate intensity” value in [5] (per study period) was 1 AE. Besides, the safety and tolerability entry is “generally safe and well‐tolerated” in data set [5]; “safe and well tolerated” in the data set with patients with HFrEF (sildenafil administered to patients with HFrEF). For the same compound, the cardiac output result in the data set on patients with HFrEF (50 mg sildenafil, patients with HFrEF) is on record as “increased”.

Regarding `C[C@H](C[C@@H](Cc1ccc(-c2ccccc2)cc1)NC(=O)CCC(=O)O)C(=O)O` [Sacubitrilat], in data set [2], the “AUCtau,ss, Intrasubject CV” value turned out to be 3.75%; the “Cmax,ss, Intrasubject CV” value is given as 13%; the “Tmax (time of peak concentrations)” value is listed as 2.0 h. In data set [2] (400 mg), this compound gave an exposure (AUC) of 143000 ± 26300 ng·h/mL. Also, in data set [2] (setting [9]), the highest level (Cmax) was 14900 ± 2250 ng/mL. For the same compound, the Cmax in data set [2] (setting [10]) was 14000 ± 2420 ng/mL.

With Sacubitril/valsartan, the “time to achieve steady-state levels” value in [6] is 3 days. Besides, in [5], the safety and tolerability result is “generally safe and well‐tolerated”. Besides, the “impact on the pharmacokinetics of the CYP2C9 substrate warfarin” value in data set [7] is “no impact”.
